Screening results: PubChem BioAssay, several laboratories
Efflux pump mplx: blocks antifungal efflux pumps in multiplex yeast assay; S. cerevisiae Candida pump triplex, Nile Red efflux; inhibition, % at 10 µM; actives 0.44% (n = 330,000); AID 485275;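 active = plate passing quality check with inhibition over a set limit, or well fluorescence over plate mean plus 4 SD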;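 also: Nile Red retained in pooled yeast measured as flow cytometry median fluorescence; 0% = buffer negative control and 100% = Enniatin B positive control; higher means more Nile Red kept so more efflux inhibition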
C2C12 statin: protects C2C12 myotubes from simvastatin toxicity | rescue of ATP level, % at 7.49 µM | ATP luminescence, 48 h; scaled: DMSO 0, geranylgeraniol control 100 | actives 0.78% (n = 330,000);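 active = mean ATP rescue above about 67%, or every replicate alone reaching that limit, limit read from the data, passing the limit was not always enough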;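 also: myotubes were challenged with 10 µM simvastatin during compound exposure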
SUMO Mot1 rescue: SUMOylation pathway inhibition by Mot1-301 growth rescue; S. cerevisiae Mot1-301 growth rescue, ATP luminescence, 38.5C; percent above DMSO median, 100 means doubled; growth rescue, % at 18.8 µM; actives 1% (n = 320,000); AID 2716;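 active = every valid replicate shows activation above 250% relative to neutral control wells; inactive = the rest, any valid replicate at or below 250%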;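 also: OY570 slx delta 5 strain wells were the positive control but not used for scaling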
Cneo AK release: Cryptococcus neoformans lysis via adenylate kinase release; AID 651654; C. neoformans lysis, adenylate kinase release luminescence, 4 h; normalised: neutral wells 0, clomiphene wells 100; lysis activity, % at 15 µM; actives 0.2% (n = 360,000);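 active = mean lysis activity across replicates of at least 80%, whatever share of replicates individually reach that level; inactive = mean lysis activity below 80%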
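Material: C. neoformans cells | Amount: Yeast cell density of 5 × 10^6 cells/mL | Medium: Fresh YPD growth medium | Dosing: Single dose | Times: Static 4 h at 37 °C with compound, 1 h detection | Detection: AK luminescence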
Yeast cmpd fluor: compound fluorescence in yeast efflux pump counter-screen; shares compounds with Efflux pump mplx; S. cerevisiae AD/pABC3, flow cytometry; fluorescence ratio to DMSO, % at 10 µM; actives 4% (n = 1,700); AID 588517;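 active = fluorescence ratio to DMSO above its plate's cutoff, the plate mean ratio plus 5 SD, cut at about 210% in these data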;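 also: unstained yeast with no Nile Red so the signal is compound autofluorescence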
CaMdr1 efflux inh: inhibitors of Candida albicans Mdr1 efflux pump; shares compounds with Efflux pump mplx; S. cerevisiae AD/CaMDR1, Nile Red efflux, flow cytometry; inhibition, % at 10 µM; actives 1% (n = 1,700); AID 588518; in the data active = inhibition above about 26%;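 also: 0% = DMSO vehicle and 100% = reference inhibitor; higher means more Nile Red retained so more efflux inhibition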
Cdr2 pump inh: inhibitors of Candida albicans Cdr2 efflux pump; shares compounds with Efflux pump mplx; S. cerevisiae AD/CaCDR2, Nile Red retention, flow cytometry; Nile Red retention ratio vs DMSO, % at 10 µM; actives 4% (n = 1,700); AID 588520; in the data active = Nile Red retention ratio vs DMSO above about 190%;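 also: higher ratio means more blocking of Cdr2 efflux of the dye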
Cdr1 pump inh: Candida Cdr1 efflux pump inhibition; S. cerevisiae AD/CaCDR1, Nile Red efflux, flow cytometry; actives 1% (n = 1,700); inhibition, % at 10 µM; AID 588522; shares compounds with Efflux pump mplx;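 active = inhibition above the screen-wide mean plus twice its standard deviation, cut at about 32% in these data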
* marks the source's active call; other numbers are inactive results; i = inactive; / = no result shown; + = active, no number. Shown are actives, neighbours in structure and some others; about 1.8% of the full set was active somewhere.

SMILES	Efflux pump mplx	C2C12 statin	SUMO Mot1 rescue	Cneo AK release	Yeast cmpd fluor	CaMdr1 efflux inh	Cdr2 pump inh	Cdr1 pump inh
COc1ccccc1NC(=O)C(O)C(O)C(=O)Nc1ccccc1OC (centres undefined)	0	5	-5	8	/	/	/	/
CCN(CC)c1ccc(/C=C/c2ccc3ccc(OC)cc3[n+]2CC)cc1	16*	-237	138	-3	+	11	155	9
CC1=CS(=O)(=O)CC1Sc1nc(C)n[nH]1 (centres undefined)	0	/	15	/	/	/	/	/
CC(C)n1cc(/C=N/NC(=O)COc2cccc3cccnc23)c2ccccc21	3.1*	/	-4	/	111	0	116	0
COc1cc(N)c(Br)cc1C(=O)O	0.7*	2	252	-1	92	0	93	0
CCc1c(C)nc2cc(-c3cc(OC)cc(OC)c3)nn2c1N1CCN(CCN2CCOCC2)CC1	1.6*	/	17	0	82	0	89	0
COCc1[nH]nc2c1C(c1ccc(OC)c(OC)c1)C(C#N)=C(N)O2 (centres undefined)	0	9	3	2	/	/	/	/
Cc1ccc(CN2C(=O)C(Cc3ccccc3)Nc3ncnc(N4CCCCC4)c32)cc1 (centres undefined)	0	4	39	-2	/	/	/	/
O=C(CCCn1c(=O)c2ccccc2n(CC(=O)NCc2ccco2)c1=O)NCc1ccco1	0	-4	-8	-4	/	/	/	/
CCOc1ccc(S(=O)(=O)Nc2ccc(O)c(Sc3ncn[nH]3)c2)cc1	0	/	-26	-1	/	/	/	/
Cc1cc(Cl)ccc1NC(=O)CSc1nnc(Cc2cccs2)n1Cc1ccco1	0	6	195	-3	93	0	107	0
COCCc1ncc(CN2CCCCC2C(=O)Nc2ccc(Oc3ccccc3)nc2)cn1 (centres undefined)	0	4	-6	-4	/	/	/	/
Cc1cc(C)c(NC(=O)CSc2nnc(-c3ccncc3)n2Cc2ccco2)c(Cl)c1	1.3*	-2	-26	2	92	0	100	0
O=C(Cc1ccc(F)cc1)OCC(=O)N1CCN(S(=O)(=O)c2ccc(Cl)cc2)CC1	0.5*	-2	-10	-5	105	0	95	0
CCN(C(=O)COC(=O)c1nc2nc(C)cc(C)n2n1)C1CCS(=O)(=O)C1 (centres undefined)	0	4	117	0	/	/	/	/
COc1ccc(CCNC(=O)N[C@@H](Cc2ccccc2)C(=O)O)cc1	0	-5	-17	0	/	/	/	/
Cc1ccc(C(=O)C(OC(=O)c2cnccn2)c2ccccc2)cc1C (centres undefined)	-2	/	58	/	/	/	/	/
CNC(=O)N(O)C1N(c2ccccc2)C(=S)SC1(C)C (centres undefined)	8.0*	/	-15	-1	99	0	114	0
CCOc1ccc(N2C(=O)CC(Sc3nc4ccc(OCC)cc4s3)C2=O)cc1 (centres undefined)	0	-2	41	2	/	/	/	/
CCN(CC)c1ccc(/C=c2/sc3nnc(-c4ccccc4C)n3c2=O)cc1	0.6*	-16	150	2	215*	1	175	0
O=c1[nH]c(C(F)(F)F)nc2c1nnn2Cc1ccccc1F	0	22	1	-1	/	/	/	/
CC(CNC(=O)c1ccc(C(C)(C)C)cc1)CN(C)C (centres undefined)	2.0*	4	-7	0	100	0	96	0
COc1cccc(NC2=NCC(=O)N2Cc2cccs2)c1	0	18	-1	1	/	/	/	/
COc1ccc(NC(=S)N2CCN(c3ccccn3)CC2)cc1OC	0	/	3	/	/	/	/	/
O=C1C(Cc2ccccc2)Nc2ncnc(N3CCN(c4ccccc4)CC3)c2N1Cc1ccc(Br)cc1 (centres undefined)	82*	9	11	-1	110	56*	112	76*
SMILES	Efflux pump mplx	C2C12 statin	SUMO Mot1 rescue	Cneo AK release	Yeast cmpd fluor	CaMdr1 efflux inh	Cdr2 pump inh	Cdr1 pump inh
Cc1ccc(C)c(OCc2cc(C(=O)N3CCNC(=O)C3)no2)c1	0	1	-19	4	103	-1	90	0
O=C(CN1C(=O)CCSc2ccccc21)Nc1ccc(F)cc1	0	32	28	-6	99	0	98	0
COc1ccc(S(=O)(=O)NCC(c2cccnc2)N2CCN(Cc3ccccc3)CC2)cc1C (centres undefined)	0	-5	1	5	/	/	/	/
COc1cc2c(cc1O)CCN(C(=O)c1ccco1)C2C (centres undefined)	1.2*	-4	8	-3	97	0	110	0
CC(C)OC(=O)CSc1nc2ncccc2[nH]1	0	-3	7	4	/	/	/	/
COc1cc(/C=C2\SC(=S)N(Nc3ncc(C(F)(F)F)cc3Cl)C2=O)ccc1O	0	28	-7	-2	478*	0	97	0
CC(CCc1ccccc1)NC(=O)c1ccc(NC(=O)c2cccc(Br)c2)cc1 (centres undefined)	6.5*	/	-9	1	99	0	127	0
N#CCCn1cc(/C=C(\C#N)c2nc3ccccc3s2)c(-c2ccc(F)cc2)n1	1	-11	/	-3	82	0	100	0
COc1ccc(S(=O)(=O)Nc2c(C)c(C)cc3c2ncn3C)cc1	0	10	-7	1	/	/	/	/
CCOc1cc(/C=C2\SC(=Nc3ccccc3)N(c3ccccc3)C2=O)ccc1OCC(=O)O	6.4*	/	-2	/	99	0	89	0
C/C(=N\NC(=O)CCCNc1ccccc1)c1ccncc1	1.1*	/	429	/	97	0	106	0
COC(=O)C1=C(C)N=c2s/c(=C/c3ccoc3)c(=O)n2C1c1ccccc1 (centres undefined)	0.5*	1	-28	2	140	0	121	0
CNC(=O)N(O)C1N(/N=C/c2ccccc2O)C(=S)SC1(C)C (centres undefined)	0	/	-21	/	/	/	/	/
O=C(c1cccs1)c1no[n+]([O-])c1C(=O)c1cccs1	0.9*	/	15	0	107	2	287*	0
O=C(Cc1ccc(Cl)cc1)c1c[nH]c(C(=O)NCCCn2ccnc2)c1	0.6*	/	-5	/	99	0	85	0
Cc1cc(C)nc(SCc2cn3c(C)cccc3n2)n1	0	/	3	2	/	/	/	/
CC(C)(C)NC(=O)NC(=O)CN1CCN(S(=O)(=O)c2ccc3c(c2)CCCC3)CC1	0	-1	1	4	/	/	/	/
Cc1ccc(-c2c[n+](Cc3cccc(Cl)c3)c3n2CCC3)cc1	0	/	-1	/	107	0	107	0
N#CCSc1nc2c(sc(=S)n2Cc2ccco2)c(=O)n1-c1ccc(F)cc1	5.9*	-33	19	2	111	0	116	0
COc1ccc(NC(=O)CCNC(=O)N2CC(=O)Nc3ccccc32)c(OC)c1	0	-13	-4	-2	/	/	/	/
